# Hit rate of the full screen: of about 220,000 compounds, about 630 (0.29%) were called active.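 The calls were made as follows: active = activation above its plate's cutoff, the mean activation of the plate's test wells plus 3 SD (cut at about 12% in these data); inactive = the rest.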 The list comes from a sample in which actives are over-represented; it also holds similar structures and randomly drawn compounds.
# Target: Mucolipin-3 (Homo sapiens) (UniProt Q8TDD5)
# Assay: activators of mucolipin-3 cation channel – cell-based, HEK293 TRPML3-YFP, Fluo-8 calcium fluorescence, 3 µM, primary screen (AID 1448);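 also: 0% = DMSO only wells and 100% = carbachol wells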
# Conditions: at 3 µM, stronger effect = higher value, 100% = the carbachol control signal
# Summary of the method: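 Material: TRPML3-YFP stable HEK293 cells | Dosing: One concentration, 3 µM nominal, 0.3% DMSO | Timing: 125 s total fluorescence read per well | Technique: Fluo-8 calcium dye fluorescence, ex 470-495, em 515-575 nm | Measure: Percent activation from peak-to-basal fluorescence ratio, scaled between DMSO and carbachol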
# Chain of Mucolipin-3 (Homo sapiens) (Q8TDD5 whole entry, looked up): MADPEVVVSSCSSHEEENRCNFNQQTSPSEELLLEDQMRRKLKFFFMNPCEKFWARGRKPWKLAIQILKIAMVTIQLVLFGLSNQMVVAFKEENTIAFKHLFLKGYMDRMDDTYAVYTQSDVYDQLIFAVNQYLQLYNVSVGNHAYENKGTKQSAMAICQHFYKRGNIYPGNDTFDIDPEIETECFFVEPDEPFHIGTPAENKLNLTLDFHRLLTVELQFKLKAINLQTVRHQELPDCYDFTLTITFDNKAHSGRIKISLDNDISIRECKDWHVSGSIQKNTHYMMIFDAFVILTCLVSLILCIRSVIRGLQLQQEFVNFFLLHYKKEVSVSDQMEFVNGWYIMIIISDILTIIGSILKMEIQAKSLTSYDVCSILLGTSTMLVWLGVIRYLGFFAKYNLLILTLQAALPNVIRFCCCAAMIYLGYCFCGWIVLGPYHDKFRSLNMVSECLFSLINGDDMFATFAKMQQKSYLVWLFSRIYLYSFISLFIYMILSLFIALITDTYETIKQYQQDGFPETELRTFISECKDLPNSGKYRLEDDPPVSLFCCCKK
row,Compound,activation
1,CCOC(=O)CC1C(=O)NCCN1C(=O)COc1ccc(Br)cc1C (stereo not drawn),-0.14% (inactive)
2,CC(NC(=O)C(C)(C)C)C(c1cccs1)N1CCN(Cc2ccccc2)CC1 (stereo not drawn),-0.4% (inactive)
3,C=C(C)Cn1c(C)cc(C)c(S(=O)(=O)c2ccccc2C)c1=O,42% (active)
4,CCc1ccc2ncc(C(=O)c3ccccc3)c(N3CCOCC3)c2c1,-0.05% (inactive)
5,CN(CCc1ccccn1)S(=O)(=O)c1ccc2c3c(cccc13)C(=O)N2,0.24% (inactive)
6,CCn1c(Cc2ccccc2)nnc1SCC(=O)Nc1ccccc1,-0.27% (inactive)
7,c1ccc2c(C[n+]3csc4ccccc43)cccc2c1,34.1% (active)
8,CC(C)c1c(O)nc(SCCOc2ccc(Cl)cc2)[nH]c1=O,0.56% (inactive)
9,CC(C)(C)OC(=O)N1CCC(NC(=O)c2[nH]cnc2C(=O)N[C@@H](Cc2ccccc2)C(=O)OCc2ccccc2)CC1,0.25% (inactive)
10,CCN(CC)S(=O)(=O)c1ccc2c3c(cccc13)C(=O)S2,12.9% (active)
11,CCC(C)NC(=O)c1ccc(N2CCC3(CC2)OCCO3)c([N+](=O)[O-])c1 (stereo not drawn),-0.07% (inactive)
12,Cc1ccc(O)c(NC(=O)COc2cc(C)ccc2C)c1,0.83% (inactive)
13,O=C(Nc1ccccc1C(=O)O)c1cc(S(=O)(=O)N2CCCCC2)cs1,-0.64% (inactive)
14,O=C(Nc1ccc(N2CCN(C(=O)c3ccccc3)CC2)c(Cl)c1)c1ncn[nH]1,-0.11% (inactive)
15,O=S(=O)(Nc1cc(S(=O)(=O)N2CCOCC2)ccc1N1CCCC1)c1cccs1,-0.45% (inactive)
16,O=C(CSc1nncn1-c1cccnc1)N1CCOCC1,0.63% (inactive)
17,Cc1nn(-c2cc(Cl)ccc2N)c(=O)c2ccccc12,0.26% (inactive)
18,Cc1cc2nc3c(=O)n(Cc4ccccc4)c(=O)[nH]c3nc2cc1N,23.9% (active)
19,CCS(=O)(=O)Nc1ccc(C2=NN(C(C)=O)C(c3cccs3)C2)cc1 (stereo not drawn),0.2% (inactive)
20,CCn1c(CSc2nc(C)cc(C)n2)nnc1SCC(N)=O,0.87% (inactive)
21,COc1cc(/C=C(\C#N)c2nc3c(s2)CC(C)CC3)ccc1O (stereo not drawn),12.4% (active)
22,COc1ccc(CNC(=O)CN(Cc2ccc(Cl)cc2)S(C)(=O)=O)cc1,0.83% (inactive)
23,COCc1[nH][nH]c(=O)c1C=Nc1ccc(F)cc1F,0.21% (inactive)
24,O=C(CSc1nnc2ccc(-c3ccncc3)nn12)N1CCCCC1,-0.71% (inactive)

row,Compound,activation
1,O=[N+]([O-])c1cc(S(=O)(=O)Nc2cccc(Cl)c2)ccc1N=Nc1c(O)[nH]c2ccccc12,0.58% (inactive)
2,O=C(NC(CC(=O)N1CCN(c2ccccc2)CC1)c1ccccc1)c1ccccc1Cl (stereo not drawn),-0.24% (inactive)
3,CC(/C=C/c1ccco1)=N/NC(=O)C1COc2ccccc2O1 (stereo not drawn),1.2% (inactive)
4,CCN(CC)c1ccc2cc(C(=O)O)c(=O)oc2c1,0.92% (inactive)
5,COc1cc(OC)cc(/C(N)=N/O)c1,0.62% (inactive)
6,COC(=O)C1=C(C)N(c2ccc(Br)cc2)C(=O)/C1=C\c1ccco1,0.24% (inactive)
7,COc1ccc(C(=O)NC(=S)NNC(=O)c2c(-c3ccccc3)noc2C)cc1,31.2% (active)
8,CCOc1ccc(CN2CCN(Cc3ccc(C)o3)CC2CCO)cc1 (stereo not drawn),1.1% (inactive)
9,O=C(COC(=O)CC1CC2CCC1C2)NC(=O)NC1CCCC1 (stereo not drawn),0% (inactive)
10,CCN1/C(=C/c2ccc3ccc(C)cc3[n+]2CC)Sc2ccccc21,12.7% (active)
11,O=C(Cc1c(F)cccc1Cl)Nc1ncc([N+](=O)[O-])s1,10.9% (inactive)
12,N#C/C(=C/c1ccc(N2CCCCC2)o1)C(=O)NCCc1c[nH]c2ccccc12,15.6% (active)
13,COc1ccc(F)cc1S(=O)(=O)N1CCCCC1,0.95% (inactive)
14,COc1ccc(S(=O)(=O)N(C)CC(=O)N2CCCC2)cc1Cl,0.85% (inactive)
15,CC(C)N(C(=O)CSc1nc(COc2ccccc2)nc2ccccc12)C(C)C,-1.84% (inactive)
16,Cn1c2c(c(=O)n(C)c1=O)C(c1cccc(F)c1)C(C#N)=C(N)O2 (stereo not drawn),0.03% (inactive)
17,Cc1cccn2c(=O)c(/C=C3\SC(=S)N(CC(C)C)C3=O)c(NCCCOC(C)C)nc12,0.65% (inactive)
18,CC1CCCC(C)N1C(=O)CN1CCN(c2nc(-c3ccc(F)cc3)cs2)CC1 (stereo not drawn),12.9% (active)
19,O=C(CC(O)(C(F)(F)F)C(F)(F)F)Nc1ccc(Cl)c(Cl)c1,17.3% (active)
20,COc1ccc(S(=O)(=O)N2CCCC2)c(C)c1C,13.3% (active)
21,COc1ccc(S(=O)(=O)NC(C)C(=O)Nc2cccc([N+](=O)[O-])c2)cc1 (stereo not drawn),-0.47% (inactive)
22,COc1cc(OC)cc(C(=O)N[C@H](C(=O)Nc2nc3ccccc3[nH]2)C(C)C)c1,0.87% (inactive)
23,COc1ccc(OCCCn2cccc2/C=C2/C(=N)N3OC(C)=CC3=NC2=O)cc1,1.97% (inactive)
24,COc1ccc(S(=O)(=O)N2CCCCC2)cc1Br,9.19% (inactive)

row,Compound,activation
1,CCN(CC)C(=O)CSc1nc2ccccc2n1CC(=O)N1CCN(c2ccccc2OC)CC1,-0.02% (inactive)
2,COc1ccc(N=C(C)c2sc3ccccc3c2O)cc1,2.16% (inactive)
3,O=C(Nc1nc2ccc([N+](=O)[O-])cc2s1)c1ccncc1,1.14% (inactive)
4,O=C(CSc1nnc2n1CCCN2)c1ccccc1,0.51% (inactive)
5,COc1ccccc1N(CC(=O)N1CCCCC1)S(=O)(=O)c1ccccc1,162% (active)
6,COc1ccc(Cl)cc1N(CC(=O)N1CCCCC1)S(C)(=O)=O,56.7% (active)
7,COCc1cc(=O)[nH]c(SC)n1,0.74% (inactive)
8,CCCc1nnc(SCC(=O)N2C(C)CCCC2C)n1CC (stereo not drawn),20.2% (active)
9,Cc1cccc(C)c1N1CCN(S(=O)(=O)N2CCOCC2)CC1,1.69% (inactive)
10,O=c1[nH]c2c(c(=O)n1Cc1ccccc1)CCC2,0.43% (inactive)
11,Cc1ccc(NC(=O)CN(C)CC(=O)Nc2cccc(F)c2)cc1[N+](=O)[O-],4.13% (inactive)
12,NC(=O)c1ccc(NC(=O)COC(=O)c2c3c(nc4ccccc24)/C(=C\c2ccc4c(c2)OCO4)CCC3)cc1,29.2% (active)
13,Cc1ccc(C(NC(=O)N2CCCC2)C(Cl)(Cl)Cl)cc1F (stereo not drawn),-0.15% (inactive)
14,O=C(COC(=O)c1ccc(NS(=O)(=O)c2cccs2)cc1O)Nc1ccc(F)cc1,0.82% (inactive)
15,O=C(CSc1nc2ccc(Nc3nc(N4CCOCC4)nc(N4CCOCC4)n3)cc2s1)NCc1ccco1,0.56% (inactive)
16,Cc1ccnc(NC(=O)c2ccc(Cl)c([N+](=O)[O-])c2)c1,0.05% (inactive)
17,O=C(NCCN1CCOCC1)c1ccc2c(c1)N(Cc1ccc(Cl)cc1)CCS2,0.23% (inactive)
18,O=[N+]([O-])/C=C1\CCCCCN1,0.64% (inactive)
19,CCCN(C(=O)CSc1nnnn1C)c1c(N)n(Cc2ccccc2)c(=O)[nH]c1=O,-0.23% (inactive)
20,Cc1onc(-c2ccccc2)c1C(=O)NNC(=S)NC(=O)c1ccc(F)cc1,1.79% (inactive)
21,O=C1NCC(=O)N(Cc2ccccc2)/C1=C/c1ccccc1,1.86% (inactive)
22,NS(=O)(=O)c1ccc(NC(=O)COC(=O)c2cc3ccccc3oc2=O)cc1,0.31% (inactive)
23,CCC(C(=O)Nc1ccc(C(C)C)cc1)c1ccccc1 (stereo not drawn),15.7% (active)
24,O=C(CC(=O)Nc1ccc(Cl)c(Cl)c1)N/N=C/c1ccc(O)cc1,0.24% (inactive)

row,Compound,activation
1,Cc1nnc(N/N=C/C2CC=CCC2)[nH]c1=O (stereo not drawn),1.13% (inactive)
2,CCOc1ccc(NC(=O)NNC(=O)c2ccc(Cl)cc2Cl)cc1,0.56% (inactive)
3,CCN(CC)c1ccc2cc(C(N)=O)/c(=N\NC(=O)c3ccncc3)oc2c1,22.1% (active)
4,COc1ccc(OC)c(NC(=S)N2CCc3ccccc3C2)c1,-0.32% (inactive)
5,S=c1nc(C23CC4CC(CC(C4)C2)C3)nc2sccn12,0.26% (inactive)
6,Cc1nnc(C)c2c(C)n(N)c(C)c12,0.94% (inactive)
7,Cc1ccc(OCC(=O)Nc2ccccc2Sc2ccc(Cl)cc2)c([N+](=O)[O-])n1,0.1% (inactive)
8,CC(=O)c1ccc(-c2ccc(Cn3c(C)nc4cc(N)c(C)nc43)cc2)cc1,0.69% (inactive)
9,O=C(NNC(=S)NCc1ccco1)C(c1ccccc1)c1ccccc1,0.93% (inactive)
10,Cc1cccc(OCC(=O)NC(=S)Nc2ccccc2N2CCOCC2)c1,0.19% (inactive)
11,Nc1scc[n+]1Cc1cccc2cccnc12,0.56% (inactive)
12,COc1cc(-c2cc(C(=O)OCC(=O)Nc3ccc4c(c3)OCO4)c3ccccc3n2)cc(OC)c1OC,-0.31% (inactive)
13,CCN1/C(=C/C(=S)Nc2ccccc2)Sc2ccccc21,-0.23% (inactive)
14,CCN(CC)C(=O)CC1(c2ccccc2OC)CCOC(C(C)C)C1 (stereo not drawn),17.3% (active)
15,CC(NC(=O)COC(=O)C1CCN(S(=O)(=O)c2ccccc2C(F)(F)F)CC1)c1ccccc1 (stereo not drawn),-0.74% (inactive)
16,Cc1nc2sc(C(=O)c3ccccc3)c(N)c2c2c1CCCC2,-0.35% (inactive)
17,COc1ccc(NC(=O)Cn2c(=O)n(Cc3ccco3)c(=O)c3ccccc32)cc1,0.61% (inactive)
18,O=C(c1cccc(F)c1)N1CCN(c2ccc([N+](=O)[O-])c3cccnc23)CC1,0.25% (inactive)
19,COc1ccc(-c2noc(CN(C)S(=O)(=O)c3ccc(C)cc3)n2)cc1,138% (active)
20,CC(=O)Oc1ccccc1C(=O)Nc1ncc([N+](=O)[O-])s1,16.7% (active)
21,COc1cc(NC(=O)c2cccnc2SC)cc(OC)c1,-0.28% (inactive)
